In one experiment the target is D(3) dopamine receptor (Homo sapiens, UniProt P35462). Kind of experiment: Binding affinity at dopamine receptor D3.
The target of the next experiment is T1, D(4) dopamine receptor (Homo sapiens, UniProt P21917).
T1 sequence (P21917 whole entry): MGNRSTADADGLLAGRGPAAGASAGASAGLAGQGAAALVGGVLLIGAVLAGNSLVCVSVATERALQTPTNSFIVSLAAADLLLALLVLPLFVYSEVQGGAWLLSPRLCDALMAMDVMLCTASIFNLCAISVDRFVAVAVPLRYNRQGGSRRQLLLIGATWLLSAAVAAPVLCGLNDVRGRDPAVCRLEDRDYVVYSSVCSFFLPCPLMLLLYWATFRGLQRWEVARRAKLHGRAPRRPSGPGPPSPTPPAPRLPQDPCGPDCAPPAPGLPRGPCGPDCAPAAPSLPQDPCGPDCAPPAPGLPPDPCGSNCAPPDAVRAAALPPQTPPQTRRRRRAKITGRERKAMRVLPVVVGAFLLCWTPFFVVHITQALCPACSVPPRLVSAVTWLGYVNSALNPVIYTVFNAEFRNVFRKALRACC
Kind of experiment: Binding affinity at human dopamine receptor D4. The gist of the method: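 Membranes from CHO cells expressing cloned human D4 receptor, prepared in HEPES buffer with protease inhibitors. Compounds tested at 0.1 nM–10 µM in duplicate with 0.1 nM [3H]YM-09151-2 and 40 µg protein, in 50 mM Tris pH 7.4 with 120 mM NaCl. Incubated 2 h at room temperature, then filtered and counted by scintillation. Nonspecific binding defined with 10 µM spiperone. Ki from IC50 by Cheng-Prusoff. 2–3 independent experiments.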

For the next experiment, the target named is D(2) dopamine receptor (Homo sapiens, UniProt P14416). Description: Binding affinity at human dopamine receptor D2. The method in brief:
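Membranes from CHO cells expressing cloned D2 receptor (labelled primate in methods). Compounds tested at 0.1 nM–10 µM in duplicate with 0.1 nM [3H]YM-09151-2 and 40 µg membrane protein. Buffer was 50 mM Tris pH 7.4 with 120 mM NaCl, bacitracin and aprotinin. Incubated 2 h at room temperature, then filtered on PEI-treated GF/C. Nonspecific binding defined with 10 µM spiperone. IC50 converted to Ki by Cheng-Prusoff. 2–3 independent experiments.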

A short description of experiment [1]: Binding affinity at human dopamine receptor D2.

Sequence of D(2) dopamine receptor (P14416 whole entry): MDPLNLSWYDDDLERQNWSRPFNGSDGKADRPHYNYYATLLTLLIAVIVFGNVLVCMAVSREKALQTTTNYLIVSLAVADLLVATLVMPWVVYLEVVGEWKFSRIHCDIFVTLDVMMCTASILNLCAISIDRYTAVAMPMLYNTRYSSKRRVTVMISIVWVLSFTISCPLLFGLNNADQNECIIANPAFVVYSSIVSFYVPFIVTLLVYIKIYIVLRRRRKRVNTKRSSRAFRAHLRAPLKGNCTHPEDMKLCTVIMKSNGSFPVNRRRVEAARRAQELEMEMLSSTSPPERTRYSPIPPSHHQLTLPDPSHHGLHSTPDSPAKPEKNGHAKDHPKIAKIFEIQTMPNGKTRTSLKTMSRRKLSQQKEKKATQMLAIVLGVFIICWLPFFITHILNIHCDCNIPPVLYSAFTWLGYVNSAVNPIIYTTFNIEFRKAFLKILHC
Sequence of D(3) dopamine receptor (P35462 whole entry): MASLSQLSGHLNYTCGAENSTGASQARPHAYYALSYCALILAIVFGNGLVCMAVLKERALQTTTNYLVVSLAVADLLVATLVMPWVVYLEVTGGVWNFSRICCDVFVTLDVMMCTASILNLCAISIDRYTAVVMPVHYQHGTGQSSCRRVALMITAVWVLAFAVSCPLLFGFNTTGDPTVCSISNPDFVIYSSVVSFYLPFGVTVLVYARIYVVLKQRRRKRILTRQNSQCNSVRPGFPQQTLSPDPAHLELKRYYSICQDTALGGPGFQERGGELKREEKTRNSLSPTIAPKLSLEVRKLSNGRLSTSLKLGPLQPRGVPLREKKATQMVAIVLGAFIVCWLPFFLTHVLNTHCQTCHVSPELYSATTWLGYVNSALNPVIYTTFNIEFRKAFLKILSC

In the case of `Clc1cccc(C(OC2CC3CCC(C2)N3CCCc2ccccc2)c2ccccc2)c1` (stereo not given), the Ki (usually a dissociation constant, usually derived from enzyme kinetics or from competition with a known ligand) at D(3) dopamine receptor worked out at 72.7 nM; on D(4) dopamine receptor, 222 nM; at D(2) dopamine receptor, 59 nM.

For `CCN(CC)CCOCCOC1(c2ccccc2)CCCC1`, on D(3) dopamine receptor, the Ki amounted to 6100 nM.

Consider `O=C(NCCCN1CCN(c2cccc(Cl)c2Cl)CC1)c1cccc2c1Cc1ccccc1-2`, for which the results for the inhibition constant (Ki) on D(3) dopamine receptor, at D(4) dopamine receptor and on D(2) dopamine receptor were 170 nM, 326 nM and 1680 nM, respectively.

For the compound `O=C(NCCCN1CCN(c2ccccc2)CC1)c1ccc2c(c1)Cc1ccccc1-2`, the Ki on D(3) dopamine receptor worked out at 1460 nM; on D(4) dopamine receptor, 679 nM; at D(2) dopamine receptor, 825 nM.

As for `C[C@@H]1CN(CCCN(c2ccccc2)c2ccccc2)C[C@H](C)N1CCCc1ccccc1`, the Ki at D(3) dopamine receptor is over 5000 nM.

On to `Fc1ccc(C(OC2CC3CCC(C2)N3Cc2cc3ccccc3[nH]2)c2ccc(F)cc2)cc1` (stereo not given), for which the Ki is 53.2 nM at D(3) dopamine receptor, 172 nM at D(4) dopamine receptor and 218 nM on D(2) dopamine receptor.

With `OC1CCc2c(c3ccccc3n2CCCN2CCN(c3ccccc3)CC2)C1` (stereo not given), the Ki at D(3) dopamine receptor was 4010 nM; on D(4) dopamine receptor, over 4000 nM; at D(2) dopamine receptor it was 180 nM.

On D(3) dopamine receptor, `C[C@@H]1CN(CCCn2c3ccccc3c3ccccc32)C[C@H](C)N1C` displayed a Ki of over 8000 nM.

As for `O=C(NCCCN1CCN(c2ccccc2)CC1)c1cccc2c1Cc1ccccc1-2`, the Ki on D(3) dopamine receptor is 430 nM; at D(4) dopamine receptor, 791 nM; on D(2) dopamine receptor it was 473 nM.

With `O=C(NCCCCN1CCN(c2cccc(Cl)c2Cl)CC1)c1ccc2c(c1)-c1ccccc1C2`, the values for the inhibitory constant (Ki) on D(3) dopamine receptor, on D(4) dopamine receptor and at D(2) dopamine receptor were 1.4 nM, over 5000 nM and 217 nM, respectively.

As for `Fc1ccc(C(OCCOC2CC3CCC(C2)N3)c2ccc(F)cc2)cc1` (stereo not given), the Ki on D(3) dopamine receptor was 2520 nM; at D(4) dopamine receptor, over 4000 nM; on D(2) dopamine receptor, 1120 nM.

At D(3) dopamine receptor, `Clc1ccccc1N1CCN(CCCn2c3ccccc3c3ccccc32)CC1` had a Ki of over 4000 nM.

In the case of `C[C@@H]1CN(CCCn2c3ccccc3c3ccccc32)C[C@H](C)N1CCCc1ccccc1`, the Ki at D(3) dopamine receptor is over 4000 nM.

As to `Fc1ccc(C(OC2CC3CCC(C2)N3Cc2cccc3ccccc23)c2ccc(F)cc2)cc1` (stereo not given), the Ki on D(3) dopamine receptor is 112 nM; at D(4) dopamine receptor it was 120 nM; on D(2) dopamine receptor, 379 nM.

With `Fc1ccc(C(OC2CC3CCC(C2)N3Cc2ccccc2)c2ccc(F)cc2)cc1` (stereo not given), the values for the Ki at D(3) dopamine receptor, at D(4) dopamine receptor and at D(2) dopamine receptor were 63.3 nM, 640 nM and 132 nM, respectively.

Regarding `Fc1ccc(C(O[C@H]2C[C@H]3CC[C@@H](C2)N3CCCCc2ccccc2)c2ccc(F)cc2)cc1`, the Ki at D(3) dopamine receptor was found to be 13.8 nM; at D(4) dopamine receptor it was 68.1 nM; on D(2) dopamine receptor it was 81.3 nM.

For `Fc1ccc(C(OC2CC3CCC(C2)N3Cc2ccc(Cl)c(Cl)c2)c2ccc(F)cc2)cc1` (stereo not given), the Ki at D(3) dopamine receptor is 277 nM; at D(4) dopamine receptor, 349 nM; at D(2) dopamine receptor, 625 nM.

On to `O=C(NCCCCN1CCN(c2cccc(Cl)c2Cl)CC1)c1cccc2c1-c1ccccc1C2=O`, for which the Ki at D(3) dopamine receptor was 1.4 nM; on D(4) dopamine receptor, 1850 nM; at D(2) dopamine receptor it was 89 nM.

For `O=C(NCCCN1CCN(c2ccccc2)CC1)C1c2ccccc2-c2ccccc21`, the Ki is 340 nM on D(3) dopamine receptor, 2170 nM at D(4) dopamine receptor and 606 nM at D(2) dopamine receptor.

Turning to `O=C1c2ccccc2C(=O)N1CCCCCN1CCN(c2cccc(Cl)c2Cl)CC1`, the Ki came to 7.8 nM on D(3) dopamine receptor, 105 nM on D(4) dopamine receptor and 11 nM at D(2) dopamine receptor.

For `O=C(NCCCCN1CCN(c2cccc(Cl)c2Cl)CC1)C1c2ccccc2-c2ccccc21`, the results for the Ki at D(3) dopamine receptor, at D(4) dopamine receptor and on D(2) dopamine receptor were 19 nM, 391 nM and 10 nM, respectively.

`CN1[C@@H]2CC[C@H]1C[C@@H](OC(c1ccc(Cl)cc1)c1ccc(Cl)cc1)C2` gave a Ki on D(3) dopamine receptor of 220 nM.

As for `O=C(NCCCN1CCN(c2cccc(Cl)c2Cl)CC1)c1cccc2c1-c1ccccc1C2=O`, the Ki at D(3) dopamine receptor is 36 nM; at D(4) dopamine receptor, 3990 nM; on D(2) dopamine receptor it was 512 nM.

As for `CN1C2CCC1CC(OC(c1ccccc1)c1ccc(Cl)cc1)C2` (stereo not given), the values for the Ki on D(3) dopamine receptor, at D(4) dopamine receptor and on D(2) dopamine receptor were 5380 nM, 1000 nM and 1740 nM, respectively.

On to `C[C@@H]1CN(CCCn2c3ccc(Br)cc3c3cc(Br)cc(Br)c32)C[C@@H](C)N1`, for which the Ki on D(3) dopamine receptor was over 8000 nM.

Regarding `C[C@@H]1CN(CCCn2c3ccccc3c3cc(N)ccc32)C[C@H](C)N1`, at D(3) dopamine receptor, the Ki was over 8000 nM.

With `CN1C2CCC1CC(OC1c3ccccc3Cc3ccccc31)C2` (stereo not given), the Ki on D(3) dopamine receptor was found to be 193 nM; at D(4) dopamine receptor, 541 nM; on D(2) dopamine receptor, 672 nM.

Take `O=C(NCCCN1CCN(c2ccccc2)CC1)c1cccc2c1-c1ccccc1C2=O`: the Ki on D(3) dopamine receptor was 430 nM; on D(4) dopamine receptor, 1380 nM; at D(2) dopamine receptor, 777 nM.

As to `O=C(NCC1c2ccccc2-c2ccccc21)C1CCNCC1`, the Ki on D(3) dopamine receptor was over 8000 nM.

Regarding `C[C@@H]1CN(CCCN(c2ccccc2)c2ccccc2)C[C@H](C)N1`, at D(3) dopamine receptor, the Ki is over 8000 nM.

Take `Fc1ccc(C(OCCN2C3CCC2CC(OC(c2ccc(F)cc2)c2ccc(F)cc2)C3)c2ccc(F)cc2)cc1` (stereo not given): the Ki on D(3) dopamine receptor came out at 214 nM; at D(4) dopamine receptor, 868 nM; at D(2) dopamine receptor, 927 nM.

At D(3) dopamine receptor, `c1ccc(N2CCN(CCCn3c4ccccc4c4ccccc43)CC2)cc1` had a Ki of 2420 nM.

On D(3) dopamine receptor, `C=CCN1C2CCC1CC(OC(c1ccc(F)cc1)c1ccc(F)cc1)C2` (stereo not given) had a Ki of 130 nM.

Regarding `O=C(NCCCCN1CCN(c2cccc(Cl)c2Cl)CC1)c1ccc2c(c1)-c1ccccc1-2`, the Ki is over 5000 nM at D(4) dopamine receptor and […] in experiment [1].

`O=C(NCCCN1CCN(c2cccc(Cl)c2Cl)CC1)c1ccc2c(c1)Cc1ccccc1-2`: the results for the Ki on D(3) dopamine receptor, on D(4) dopamine receptor and at D(2) dopamine receptor were 110 nM, 350 nM and 2570 nM, respectively.

`O=C(NCCCCCN1CCN(c2cccc(Cl)c2Cl)CC1)c1cccc2c1-c1ccccc1C2=O`: the Ki on D(3) dopamine receptor is 28 nM; at D(4) dopamine receptor, 530 nM; on D(2) dopamine receptor it was 5 nM.

Take `O=C(NCCCN1CCN(c2cccc(Cl)c2Cl)CC1)C1c2ccccc2-c2ccccc21`: the Ki at D(3) dopamine receptor is 24 nM; on D(4) dopamine receptor, 1140 nM; on D(2) dopamine receptor it was 414 nM.

As for `O=C1c2ccccc2C(=O)N1CCCCN1CCN(c2cccc(Cl)c2Cl)CC1`, the Ki stood at 4.1 nM on D(3) dopamine receptor, 368 nM on D(4) dopamine receptor and 120 nM at D(2) dopamine receptor.

The compound `CN1C2CCC1CC(OC(c1ccc(F)cc1)c1ccc(F)cc1)C2` (stereo not given) [DIFLUOROBENZTROPINE] had a Ki on D(3) dopamine receptor of 145 nM.

The record behind these values is ChEMBL document CHEMBL1134599, “Design and synthesis of [(2,3-dichlorophenyl)piperazin-1-yl]alkylfluorenylcarboxamides as novel ligands selective for the dopamine D3 receptor subtype” (J Med Chem, 2001).
